Laboratory results from ChEMBL document CHEMBL4513216, “Probing the Open Global Health Chemical Diversity Library for Multistage-Active Starting Points for Next-Generation Antimalarials” (ACS Infect Dis, 2020).

Assay: Toxicity liver stage against HepG2, at 10uM
Type: cell-based
Design: test concentration 10 uM, cell line HepG2-A16-CD81EGFP
Conditions: human, HepG2-A16-CD81EGFP cells; read-out: INHIBITION
Outline: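 Uninfected HepG2-A16-CD81EGFP cells, 3 × 10^3 per well, 1536-well, plated on prespotted compound at 10 μM final, parasite-free screening media added to match infected plates; puromycin 10 μM positive, DMSO 0.5% negative; run in parallel with 48 h PbLuc assay at 37 °C, 5% CO2; viability by CellTiter-Glo luminescence, normalized to controls.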

In order of falling cytotoxicity at 10 µM:
1. Cc1ccc(-c2cc(C(=O)NCCCc3csc(N)n3)[nH]n2)s1  81.7%
2. CCS(=O)(=O)N1CCc2ccc(NC(=O)Nc3ccccc3)cc21  42.2%
3. COc1ccc([C@@H]2CN(c3cc(OC)nc(N)n3)C[C@H]2N(C)C)cc1  15%
4. COc1ccc(S(=O)(=O)N2CCC[C@@H]3CN(C(=O)C4CC4)C[C@@H]32)cc1  14.7%
5. CC(=O)N1CCCC(c2nc(N(C)C)ncc2-c2ccccc2)C1 (centres undefined)  14.7%
6. CC(=O)Nc1nc(CN2CCOC(Cn3cc(C)cn3)C2)cs1 (centres undefined)  11.3%
7. CC(=O)N1CCC2(CC1)C(=O)N(CC1CC1)c1ccccc12  11.2%
8. CNC(=O)c1c[nH]nc1C1CCCN1c1ncccn1 (centres undefined)  10%
9. COc1ccc(CN2CCc3c(CNC(=O)CC#N)nn(C)c3C2)cc1  9.67%
10. Cc1ccccc1N1CCN(c2nc(N(C)C)nc3c2CCNC3)CC1  8.97%
11. CCN(CC)S(=O)(=O)NCC(O)c1c(Cl)cccc1Cl (centres undefined)  8.66%
12. Cn1nc2c(cc1=O)CN(c1ncnc3sccc13)CC2  7.97%
13. CN(C)C(=O)c1nc2c(n1C)CCN(Cc1ccccc1)C2  7.83%
14. COCCN1C(=O)[C@@H]2CC[C@H]1CN(c1nccc(C3CCCC3)n1)C2  7.67%
15. CN(C)S(=O)(=O)NCC1OCCc2cn(CC3CCOCC3)nc21 (centres undefined)  7.4%
16. Cn1nc(COCC2CC2)c2c1CCN(C(=O)c1ccno1)C2  6.8%
17. c1cncc(COCc2nnn3c2CN(Cc2ccsc2)CC3)c1  6.4%
18. CCS(=O)(=O)N1CCC(c2nccn2Cc2ccccn2)CC1  6.27%
19. CCCn1cc(-c2cc(C(=O)N(C)C)c3ccc(OC)cc3n2)cn1  6.22%
20. CC(Oc1ccccc1C#N)C(=O)NC1CC1 (centres undefined)  6.21%
21. Cc1c(-c2cc(C(F)(F)F)nc(N3CCC(N)CC3)n2)cnn1C  6.14%
22. Cc1cc(CN(C)C(=O)NCc2ccnc(N(C)C)c2)no1  5.85%
23. CCO[C@@H]1CC[C@H]2[C@H]1OCCN2S(=O)(=O)C1CC1  5.64%
24. CSc1cc2c(cc1NC(=O)N(C)Cc1cnn(C)c1)OCCO2  5.25%
25. CC1=Nc2c(c(=O)[nH]n2C2CCCC2)C(c2cccc(O)c2)S1 (centres undefined)  4.8%
26. CC(C)c1n[nH]c(C2CN(C(=O)CCn3ccccc3=O)CCO2)n1 (centres undefined)  4.48%
27. O=c1[nH]c(CCN2CCN(CC(F)(F)F)CC2)nc2ccccc12  4.44%
28. CN1CC2(CCN(C(=O)c3ccc(-n4cccn4)cc3Cl)C2)OC1=O (centres undefined)  4.36%
29. Cc1n[nH]c(C2CN(C(=O)c3cc(Cl)c[nH]3)CCO2)n1 (centres undefined)  3.95%
30. COCCN1CCC2(CC1)CN(C(C)=O)c1ccc(C)cc12  3.77%
31. Cc1ccsc1CN1CCC2(CC1)CC(OCc1cccnc1)CO2 (centres undefined)  3.45%
32. Cc1cnn(CC2CCCN2C(=O)c2ccc(F)cc2Cl)c1 (centres undefined)  2.99%
33. CCC[C@H]1CN(CCS(C)(=O)=O)C[C@@H]1NC(=O)c1cc[nH]n1  2.75%
34. O=C1CN(Cc2nnc(-c3ccc(Br)cc3)o2)CCN1  2.55%
35. CC1CCN(Cc2ccccc2CNC(=O)C2CNC(=O)N2)CC1 (centres undefined)  2.16%
36. Cc1ncccc1NC(=O)C1=NOC2(CCN(Cc3nccs3)C2)C1 (centres undefined)  2.11%
37. COCCN1CCCN(C(=O)c2oc(C)nc2C)CC1  2.04%
38. O[C@@H]1CN(CC2=Cc3cc(Cl)ccc3OC2)CC[C@H]1N1CCCCCC1  1.9%
39. Cc1nnc(NCc2ccc(Br)cc2)o1  1.66%
40. Cc1cc2nc(SCC(=O)N3CCOCC3)n(CC(C)C)c(=O)c2[nH]1  1.36%
41. O=C(NCC1CC1)[C@@H]1CCO[C@@H]2CCN(CCc3ccccc3)C[C@H]21  1.14%
42. Cc1cc(S(=O)(=O)N2CCC(N3CCC(O)C3)CC2)c(Cl)cc1Cl (centres undefined)  0.944%
43. Cc1cc(N(C)C)nc(N2CCn3c(nnc3C3CC3)C2)n1  0.485%
44. COc1ccc(-n2nc(C(C)=O)c(C(C)=O)c2C)cc1Cl  -0.145%
45. Cc1cc(-c2cnc(N3CCCC3)nc2-c2ccc(C)s2)on1  -0.279%
46. C[C@H](NC(=O)c1cccc(CCC(C)(C)O)c1)C(N)=O  -0.511%
47. COc1ccc2nnc(CCCC(=O)NCc3ccccc3F)n2n1  -0.524%
48. Cc1nn(C)c(N2CCOCC2)c1CNC1CCc2ccccc21 (centres undefined)  -0.704%
49. CCc1cnc(N2CCC3(CCN(Cc4cccc(C)c4)C3=O)C2)nc1 (centres undefined)  -0.891%
50. CNC(=O)COc1ccc(CNc2cncc(-n3cccn3)n2)cc1  -0.906%
51. CC(C)c1nnc(NCCS(C)(=O)=O)s1  -1%
52. CC(C)(N)C(=O)N1CCCC(C(=O)c2ccc(C(C)(C)C)cc2)C1 (centres undefined)  -1.1%
53. O=C(CN1CCCc2c(F)cc(Br)cc21)N1CCCC1  -1.26%
54. CNC(=O)CN1CC[C@H]2CN(C(=O)c3ccccc3F)C[C@H]2C1  -1.34%
55. Cc1nc(C2CCNCC2)cc(N(C)CCc2cn[nH]c2)n1  -1.54%
56. CC(C(=O)N1CCc2ccccc2C1)N(C)Cc1cscn1 (centres undefined)  -1.6%
57. c1ncn(Cc2ccc(CNCc3ccc4c(c3)OCCO4)cc2)n1  -1.66%
58. c1ccc2ncc(CC3CCNC3)cc2c1 (centres undefined)  -1.67%
59. NC(=O)CN1CCC(C(=O)N2CCCC(OCc3cccnc3)C2)CC1 (centres undefined)  -1.88%
60. Cc1nc(C)n(C2CCCN(C(=O)CCOC(C)C)C2)n1 (centres undefined)  -1.92%
61. O=c1[nH]ncn1-c1cccc(C(F)(F)F)c1  -2%
62. c1nc(N2CCCCC2Cn2cncn2)c2ccsc2n1 (centres undefined)  -2.49%
63. Fc1ccc(Oc2nccnc2C2CCN(C3CCOCC3)CC2)cc1  -2.5%
64. CSCCCN1CCn2nc(CNC(=O)N(C)C)cc2C1  -2.66%
65. CSc1ccc2cc(CN(C)CCCN(C)C)c(=O)[nH]c2c1  -2.72%
66. Cc1cc(C2CCC2)nc(N(C)CCc2ccccn2)n1  -3.09%
67. CCc1nnc2n1CCN(C(=O)c1ccc3c(c1)[nH]c(=O)n3C)C2  -3.22%
68. O=C(N1CCCC1)N1CCOCC2(CCN(Cc3cccs3)C2)C1 (centres undefined)  -3.85%
69. CS(=O)(=O)c1ccc(NCCC2CCCO2)c(S(C)(=O)=O)c1 (centres undefined)  -4.27%
70. NCC1(c2cccc(C(F)(F)F)c2)CCC1  -4.27%
71. CCn1cc(NC(=O)NCC(O)CN2CCc3ccccc3C2)cn1 (centres undefined)  -4.33%
72. CCN(Cc1noc(C(C)(C)C)n1)Cc1ccc(C#N)cc1F  -4.45%
73. O=C(Nc1ccc(-c2cnc(NCCO)nc2)cc1)[C@@H]1CCCCN1  -5.08%
74. CCc1nc(C2CCCN2Cc2nnc(CC)o2)no1 (centres undefined)  -5.36%
75. Cc1cc(C)nc(N2CCCC(Cn3cc(CN(C)C)nn3)C2)n1 (centres undefined)  -5.43%
76. O=S(=O)(c1ccc2c(c1)OCCO2)N1CCc2ccccc2C1  -5.52%
77. N#Cc1cccc(CN(CC(=O)N2CCCC2)CC2CCCO2)c1 (centres undefined)  -5.52%
78. Cn1ccnc1CN1CC[C@@H]2[C@@H](CCC(=O)N2CCc2c[nH]cn2)C1  -5.68%
79. CC(=O)NCC(=O)N1Cc2cnc(CC(C)C)nc2C1  -6.12%
80. CC(C)CCNC(=O)c1ccc(-n2cnc3ccccc3c2=O)cc1  -6.17%
81. Cn1ccnc1C(NCc1ccc(Br)cc1)c1ccccc1 (centres undefined)  -6.39%
82. Cc1ncc(CNC(=O)CCc2cccc(F)c2)c(C2CCCN2C)n1 (centres undefined)  -6.82%
83. CC(C)CNC(=O)C(C)N1CCN(C2CCN(C(C)C)CC2)CC1 (centres undefined)  -7.09%
84. CCOc1nnc(CN2CCC(N(C)Cc3noc(C)n3)C2)s1 (centres undefined)  -7.3%
85. c1csc(CN2CCO[C@H]3[C@H](OCCN4CCCC4)CC[C@@H]32)n1  -7.32%
86. Cc1cccc(-c2ccc(C(=O)NCC3CCCO3)c(=O)[nH]2)c1 (centres undefined)  -7.36%
87. CCN1CCC(CC(=O)NCCc2nc(C)c(Cl)s2)CC1  -7.43%
88. CCS(=O)(=O)N1CCC(c2nnc(CN3CCCCCC3)n2C)CC1  -8.01%
89. Cc1nc(C)c(C(=O)Nc2cc(N3CCC(C)CC3)ncn2)s1  -8.11%
90. CCN1CCN(S(=O)(=O)c2ccc(Cc3cc(C)n[nH]c3=O)cc2)CC1  -8.25%
91. NCC(=O)N1CCC(c2cncc(Oc3cccnc3)n2)CC1  -9.08%
92. O=C(CCOc1ccccc1)N1CCC(Nc2cccnn2)CC1  -9.29%
93. COCCN1CCC(NCc2ccc(C#N)cc2)C1 (centres undefined)  -9.34%
94. CC(=O)N1CC[C@@H]2CN(Cc3cccc(Cl)c3)S(=O)(=O)[C@@H]2CC1  -10.8%
95. Cc1ccc(CNC(=O)NC2CCCc3c2cnn3CCO)cn1 (centres undefined)  -11.8%
96. Cc1cnc(C(=O)N2CCCC(n3nc(C)nc3C)C2)cn1 (centres undefined)  -12%
97. CCC1c2ccsc2CCN1C(=O)NCCNc1ncccn1 (centres undefined)  -13.6%
98. O=C(NCC1CC1)C1CSCN1S(=O)(=O)c1cccc(F)c1 (centres undefined)  -14.3%
99. Cc1nc(CN2CCOCC3(CCN(c4ncccn4)C3)C2)cs1 (centres undefined)  -22.8%
100. CCCC(=O)N1CCC(c2ncc3c(n2)CCNC3)CC1  -23.1%
101. CC1CN(C)c2ccccc2CN1C(=O)c1ccncc1 (centres undefined)  -23.4%
102. CN(CC(=O)N1CC(C)(C)[C@](O)(C2CC2)C1)Cc1ccncc1  -44.1%
103. COCCN1C2(CCN(Cc3nccs3)C2)c2ccccc2S1(=O)=O (centres undefined)  -65.7%
104. O=C(c1ccnnc1)N1CC[C@H]2C[C@H](c3ccncn3)O[C@@H]2C1  -71.8%
105. Cc1cc(CN2C[C@@H]3COC[C@@H](C(=O)N4CCCCO4)[C@@H]3C2)oc1C  -72.8%
106. O=C(CC1CC1)N1CCC2(CC1)CN(c1cccnc1)C(=O)CO2  -90.8%
107. CN(Cc1ccccc1F)Cc1cc2c(cc1Br)OCCO2  -139%
108. CC/C=C(/C)C(=O)N1CCN(C2=NCC(C)S2)CC1 (centres undefined)  -145%
109. OCCC1(NCc2ccc(-n3cccn3)cc2)CCOCC1  -146%
